Measurements as given in ChEMBL document CHEMBL1155539, “Discovery of 4-[1-[([1-[4-(trifluoromethyl)benzyl]-1H-indol-7-yl]carbonyl)amino]cyclopropyl]benzoic acid (MF-766), a highly potent and selective EP4 antagonist for treating inflammatory pain” (Bioorg Med Chem Lett, 2010).

How the values were obtained:
[1] = system: Canis familiaris; test: AUC (0 to 24 hrs) in Beagle dog at 4 mg/kg, po; conditions: in vivo
[2] = system: Rattus norvegicus; test: Antiinflammatory activity in rat assessed as inhibition of complete Freund's adjuvant-induced primary paw swelling at 0.001 to 1 mg/kg administered daily once 9 days after adjuvant challenge measured on day 18; type: functional; design: scale not given: the % may be the effect or the level left; conditions: dose mg/kg 0.001-1
Outline: (§1)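 Rat adjuvant-induced arthritis model with daily dosing in mg/kg/day. Dose groups were 0, 0.001, 0.01, 0.1 and 1 mg/kg, plus a non-AIA control group. Primary and secondary paw swelling were scored as % inhibition relative to vehicle-treated arthritic rats, and ED50 was estimated from the dose–response.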

[3] = AUC (0 to 24 hrs) in Sprague-Dawley rat at 20 mg/kg, po; type: ADME, organism-based; design: time < 24 hr, dose 20 mg/kg, route oral; conditions: plasma
Outline: (§2)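 Sprague-Dawley rats dosed iv at 5 mg/kg and po at 20 mg/kg. The iv group was n = 2 males given the free acid in 60% PEG 200 at 1 mL/kg. PK parameters were derived from plasma levels.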

[4] = target: T1, Prostaglandin E2 receptor EP1 subtype (Homo sapiens, UniProt P34995); test: Displacement of [3H]PGE2 from human prostanoid EP1 receptor expressed in HEK293-EBNA cells after 60 mins by scintillation counting; type: cell-based
T1 sequence (P34995 whole entry): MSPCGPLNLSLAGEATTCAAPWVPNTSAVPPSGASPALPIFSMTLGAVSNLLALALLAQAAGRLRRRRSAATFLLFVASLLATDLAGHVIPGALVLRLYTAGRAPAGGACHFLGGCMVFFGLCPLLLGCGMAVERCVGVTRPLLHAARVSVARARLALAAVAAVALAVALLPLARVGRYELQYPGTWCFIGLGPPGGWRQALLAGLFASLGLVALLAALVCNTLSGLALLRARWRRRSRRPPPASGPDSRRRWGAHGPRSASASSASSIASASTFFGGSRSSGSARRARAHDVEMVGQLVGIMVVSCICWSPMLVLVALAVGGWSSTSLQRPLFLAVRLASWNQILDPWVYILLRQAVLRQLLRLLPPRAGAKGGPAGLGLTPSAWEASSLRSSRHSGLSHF

[5] = target: T2, Prostaglandin E2 receptor EP4 subtype (Homo sapiens, UniProt P35408); test: Antagonist activity at prostanoid EP4 receptor in human whole blood assessed as inhibition of TNF-alpha-induced IP-10 release in presence EP4 agonist L-000902688; type: functional, tissue-based
[6] = Drug level in complete Freund's adjuvant challenged rat administered daily once 9 days after adjuvant challenge measured on day 18 after 2 hrs post dose; type: ADME, organism-based; conditions: in vivo, read-out: Drug uptake
Outline: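 In a separate rat AIA experiment with daily dosing, plasma drug levels were measured 2 h and 24 h after the final dose.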

[7] = system: Rattus norvegicus; test: Antiinflammatory activity in rat assessed as inhibition of complete Freund's adjuvant-induced secondary paw swelling at 0.001 to 1 mg/kg administered daily once 9 days after adjuvant challenge measured on day 18; type: functional; design: scale not given: the % may be the effect or the level left; conditions: dose mg/kg 0.001-1
Outline: as §1

[8] = target: T2, Prostaglandin E2 receptor EP4 subtype; test: Antagonist activity at human prostanoid EP4 receptor expressed in HEK293 cells assessed as inhibition of PGE2-induced cAMP accumulation by scintillation proximity assay in presence of 10% human serum; type: functional, cell-based
[9] = target: T2, Prostaglandin E2 receptor EP4 subtype; test: Antagonist activity at human prostanoid EP4 receptor expressed in HEK293 cells assessed as inhibition of PGE2-induced cAMP accumulation by scintillation proximity assay; type: functional, cell-based
Outline: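 Read-out was inhibition of PGE2-induced cAMP accumulation at EP4. Values are means from at least two independent experiments.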

[10] = system: Hepatocyte; test: Oxidative metabolism in rat hepatocytes assessed as protein covalent binding after 2 hrs; type: ADME, cell-based
Outline: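 [3H]-labelled compound incubated with fresh rat or human hepatocytes for 2 h. Covalent protein binding was expressed as pmol-equiv/mg protein, and samples were checked for tritium loss by HPLC with radiometric detection.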

[11] = system: Rattus norvegicus; test: Antiinflammatory activity in rat assessed as inhibition of complete Freund's adjuvant-induced primary paw swelling administered daily once 9 days after adjuvant challenge measured on day 18; type: functional
Outline: as §1

[12] = target: T2, Prostaglandin E2 receptor EP4 subtype; test: Displacement of [3H]PGE2 from human prostanoid EP4 receptor expressed in HEK293-EBNA cells after 60 mins by scintillation counting; type: cell-based
[13] = target: T3, Prostaglandin D2 receptor (Homo sapiens, UniProt Q13258); test: Displacement of [3H]PGD2 from human Prostanoid DP1 receptor expressed in HEK293-EBNA cells after 60 mins by scintillation counting; type: cell-based
T3 sequence (Q13258 whole entry): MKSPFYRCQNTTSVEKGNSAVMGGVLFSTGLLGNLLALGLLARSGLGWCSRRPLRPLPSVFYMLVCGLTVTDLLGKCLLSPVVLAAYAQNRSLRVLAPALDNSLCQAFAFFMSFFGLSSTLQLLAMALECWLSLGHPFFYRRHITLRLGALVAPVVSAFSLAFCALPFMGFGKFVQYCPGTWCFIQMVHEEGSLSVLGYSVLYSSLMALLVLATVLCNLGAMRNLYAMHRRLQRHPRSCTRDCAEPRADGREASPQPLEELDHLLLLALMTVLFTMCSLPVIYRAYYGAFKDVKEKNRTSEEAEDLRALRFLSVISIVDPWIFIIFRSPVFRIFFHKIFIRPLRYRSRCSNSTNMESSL

[14] = target: T4, Thromboxane A2 receptor (Homo sapiens, UniProt P21731); test: Displacement of [3H]SQ-29548 from human prostanoid TP receptor expressed in HEK293-EBNA cells after 60 mins by scintillation counting; type: cell-based
T4 sequence (P21731 whole entry): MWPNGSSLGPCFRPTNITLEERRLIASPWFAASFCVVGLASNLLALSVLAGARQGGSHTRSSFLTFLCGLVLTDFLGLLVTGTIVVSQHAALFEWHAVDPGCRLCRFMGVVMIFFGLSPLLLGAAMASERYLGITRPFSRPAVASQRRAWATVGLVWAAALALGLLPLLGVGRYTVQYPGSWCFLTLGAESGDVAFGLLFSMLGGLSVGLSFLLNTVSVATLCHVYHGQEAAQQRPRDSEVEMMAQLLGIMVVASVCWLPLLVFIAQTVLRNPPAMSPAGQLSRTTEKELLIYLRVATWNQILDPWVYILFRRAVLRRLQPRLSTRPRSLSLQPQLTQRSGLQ

[15] = Plasma clearance in Sprague-Dawley rat at 5 mg/kg, iv and 20 mg/kg, po; type: ADME, organism-based
Outline: as §2

[16] = system: Rattus norvegicus; test: Antiinflammatory activity in rat assessed as inhibition of complete Freund's adjuvant-induced secondary paw swelling administered daily once 9 days after adjuvant challenge measured on day 18; type: functional
Outline: as §1

[17] = Volume of distribution in Beagle dog at 1 mg/kg, iv and 4 mg/kg, po; conditions: in vivo
[18] = Bioavailability in Sprague-Dawley rat at 5 mg/kg, iv and 20 mg/kg, po; type: ADME, organism-based; conditions: in vivo
Outline: as §2

[19] = target: Prostaglandin F2-alpha receptor (Homo sapiens, UniProt P43088); test: Displacement of [3H]PGF2alpha from human prostanoid FP receptor expressed in HEK293-EBNA cells after 60 mins by scintillation counting; type: cell-based
[20] = Volume of distribution in Sprague-Dawley rat at 5 mg/kg, iv and 20 mg/kg, po; type: ADME, organism-based; conditions: in vivo
Outline: as §2

[21] = Elimination half life in Sprague-Dawley rat at 5 mg/kg, iv and 20 mg/kg, po; type: ADME, organism-based; conditions: in vivo, read-out: beta t1/2 (converted)
Outline: as §2

T2 sequence (P35408 whole entry): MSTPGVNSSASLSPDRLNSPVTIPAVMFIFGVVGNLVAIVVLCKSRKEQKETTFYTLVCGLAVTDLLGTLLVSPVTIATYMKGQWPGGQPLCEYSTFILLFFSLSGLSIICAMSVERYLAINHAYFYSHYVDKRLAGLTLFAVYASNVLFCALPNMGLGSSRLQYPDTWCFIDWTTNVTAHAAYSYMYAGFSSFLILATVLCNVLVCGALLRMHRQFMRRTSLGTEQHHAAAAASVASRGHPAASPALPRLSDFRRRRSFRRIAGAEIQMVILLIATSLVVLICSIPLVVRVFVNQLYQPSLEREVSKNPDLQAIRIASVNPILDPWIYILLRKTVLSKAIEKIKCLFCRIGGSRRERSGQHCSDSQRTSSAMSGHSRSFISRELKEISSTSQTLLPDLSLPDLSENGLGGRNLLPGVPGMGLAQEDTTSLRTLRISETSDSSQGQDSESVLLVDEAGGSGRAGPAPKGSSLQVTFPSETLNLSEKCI
Chain of Prostaglandin F2-alpha receptor (P43088 whole entry): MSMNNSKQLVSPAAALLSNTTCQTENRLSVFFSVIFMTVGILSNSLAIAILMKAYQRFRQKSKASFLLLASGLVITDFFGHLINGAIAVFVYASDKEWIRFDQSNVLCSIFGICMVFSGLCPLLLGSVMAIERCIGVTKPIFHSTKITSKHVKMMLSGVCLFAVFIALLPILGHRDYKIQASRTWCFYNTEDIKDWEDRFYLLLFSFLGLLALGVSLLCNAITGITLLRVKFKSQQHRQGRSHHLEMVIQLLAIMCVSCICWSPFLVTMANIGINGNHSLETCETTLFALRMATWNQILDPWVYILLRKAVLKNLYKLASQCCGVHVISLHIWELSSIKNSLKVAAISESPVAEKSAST

SMILES: O=C(O)c1ccc(C2(NC(=O)c3cccc4ccn(Cc5ccc(C(F)(F)F)cc5)c34)CC2)cc1
- AUC [1]: 15 µM·h
- Activity [2]: 70%
- AUC(0-t) at 24 h [3]: 150 µM·h
- Ki [4]: 20 µM
- IC50 [5]: 9.5 nM
- concentration at 2 h [6]: 28 nM
- Activity [7]: 100%
- IC50 [8]: 1.8 nM
- IC50 [9]: 1.3 nM
- Activity [10]: 61 pmolequiv/mg
- ED100 [11]: 0.025 mg/kg/day
- Ki [12]: 0.23 nM
- Ki [13]: 1650 nM
- Ki [14]: 6.7 µM
- clearance [15]: 3.7 mL/min/kg
- ED100 [16]: 0.025 mg/kg/day
- Vd [17]: 0.8 L/kg
- bioavailability [18]: 86%
- Ki [19]: 6.4 µM
- Vd [20]: 1 L/kg
- half-life [21]: 276 min
